ChEMBL document CHEMBL3046618, “Syntheses and biological activities of pyranyl-substituted cinnamates” (Biosci Biotechnol Biochem, 2001)

Assays:
Brassica rapa = experiment: Toxicity against Brassica rapa assessed as plant growth inhibition at 100 ppm relative to untreated control; type: organism-based; conditions: in vivo
Outline: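 Seedlings held three days at 27°C in darkness, then radicle and hypocotyl lengths measured. Growth inhibition (%) calculated for each organ against control. Each experiment run three times.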

Rhizoctonia solani = experiment: Antifungal activity against Rhizoctonia solani assessed as fungal growth inhibition at 100 ppm relative to untreated control; type: functional; conditions: read-out: GI
Outline: (§1)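 Fungus precultured on potato dextrose agar (1.5% agar) for four days at 27°C before testing. Compounds tested at 100 ppm in triplicate. Growth inhibition (%) relative to untreated control.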

[Sclerotium] delphinii = Antifungal activity against Sclerotium delphinii assessed as fungal growth inhibition at 100 ppm relative to untreated control; type: functional; conditions: Agroathelia delphinii; read-out: GI; outline: as §1

SMILES	growth inhibition (GI) (Brassica rapa)	inhibition of growth at 100 ppm (Rhizoctonia solani) [%]	inhibition of growth at 100 ppm ([Sclerotium] delphinii) [%]
Cc1cc(OC(=O)/C=C/c2ccc(F)cc2)cc(=O)o1	> 50%	70	30
Cc1cc(OC(=O)/C=C/c2ccc(Cl)cc2)cc(=O)o1	> 60%	> 60	30
Cc1cc(OC(=O)/C=C/c2ccccc2F)cc(=O)o1	30%	60	> 40
Cc1cc(OC(=O)/C=C/c2cccc(F)c2)cc(=O)o1	> 50%	> 60	30
Cc1cc(OC(=O)/C=C/c2ccc(C(C)C)cc2)cc(=O)o1	20%	80	≤ 50
Cc1cc(OC(=O)/C=C/c2ccccc2Cl)cc(=O)o1	20%	60	20
Cc1cc(OC(=O)/C=C/c2cccc(Cl)c2)cc(=O)o1	<= 70%	60	40
Cc1cccc(/C=C/C(=O)Oc2cc(C)oc(=O)c2)c1	40%	70	40
Cc1ccc(/C=C/C(=O)Oc2cc(C)oc(=O)c2)cc1	30%	70	10
Cc1cc(OC(=O)/C=C/c2ccccc2)cc(=O)o1	30%	> 60	20
Cc1cc(OC(=O)/C=C/c2ccccc2C)cc(=O)o1	80%	70	20
O=C(/C=C/c1ccccc1F)Oc1cc(CCc2ccccc2)oc(=O)c1	40%	10	10
O=C(/C=C/c1cccc(F)c1)Oc1cc(CCc2ccccc2)oc(=O)c1	30%	40	> 30
O=C(/C=C/c1ccc(F)cc1)Oc1cc(CCc2ccccc2)oc(=O)c1	40%	10	10
O=C(/C=C/c1ccc(Cl)cc1)Oc1cc(CCc2ccccc2)oc(=O)c1	20%	10	> 30
O=C(/C=C/c1cccc(Cl)c1)Oc1cc(CCc2ccccc2)oc(=O)c1	50%	40	10
O=C(/C=C/c1ccccc1Cl)Oc1cc(CCc2ccccc2)oc(=O)c1	30%	40	> 30
Cc1cccc(/C=C/C(=O)Oc2cc(CCc3ccccc3)oc(=O)c2)c1	40%	50	30
Cc1ccc(/C=C/C(=O)Oc2cc(CCc3ccccc3)oc(=O)c2)cc1	30%	50	≤ 10
CC(C)c1ccc(/C=C/C(=O)Oc2cc(CCc3ccccc3)oc(=O)c2)cc1	10%	40	> 30
O=C(/C=C/c1ccccc1)Oc1cc(CCc2ccccc2)oc(=O)c1	30%	20	30
Cc1ccccc1/C=C/C(=O)Oc1cc(CCc2ccccc2)oc(=O)c1	> 60%	50	40
Cc1cc(O)cc(=O)o1 [4-HYDROXY-6-METHYLPYRAN-2-ONE]	–	≤ 10	20
COc1cc(CCc2ccccc2)oc(=O)c1 [DIHYDRO-5,6-DEHYDROKAWAIN]	0%	50	50
